Source: PubChem BioAssay
Active and inactive are the calls of the source.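 Rule for the calls, unless noted: active = viability at or under a set limit in both replicates, limit being median viability minus 3 SD (cut at about 48% in these data, passing the limit was not always enough); inconclusive = at or under the limit in just one replicate; inactive = at or above the limit in both replicates.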

Key:
[1] = reducers of endogenous Her2 protein level, primary screen, SKBR3 breast tumor cells, AlphaScreen, ATP viability (AID 461;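 active = Her2 level under about 52% in both replicate screens, with viability over 70% of control, limit read from the data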;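 for Her2 level: lower value means less Her2 protein in the cells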;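 for viability: percent of carrier control wells set as 100% viability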); conditions: 18-24 h, measured here: SKBR3 viability, ATP luminescence, at 10 µM
[2] = biological target: Receptor tyrosine-protein kinase erbB-2 (Homo sapiens) (UniProt P04626); experiment: as above; conditions: 18-24 h, at 10 µM, stronger effect = lower value
Chain of Receptor tyrosine-protein kinase erbB-2 (Homo sapiens) (P04626 whole entry, looked up): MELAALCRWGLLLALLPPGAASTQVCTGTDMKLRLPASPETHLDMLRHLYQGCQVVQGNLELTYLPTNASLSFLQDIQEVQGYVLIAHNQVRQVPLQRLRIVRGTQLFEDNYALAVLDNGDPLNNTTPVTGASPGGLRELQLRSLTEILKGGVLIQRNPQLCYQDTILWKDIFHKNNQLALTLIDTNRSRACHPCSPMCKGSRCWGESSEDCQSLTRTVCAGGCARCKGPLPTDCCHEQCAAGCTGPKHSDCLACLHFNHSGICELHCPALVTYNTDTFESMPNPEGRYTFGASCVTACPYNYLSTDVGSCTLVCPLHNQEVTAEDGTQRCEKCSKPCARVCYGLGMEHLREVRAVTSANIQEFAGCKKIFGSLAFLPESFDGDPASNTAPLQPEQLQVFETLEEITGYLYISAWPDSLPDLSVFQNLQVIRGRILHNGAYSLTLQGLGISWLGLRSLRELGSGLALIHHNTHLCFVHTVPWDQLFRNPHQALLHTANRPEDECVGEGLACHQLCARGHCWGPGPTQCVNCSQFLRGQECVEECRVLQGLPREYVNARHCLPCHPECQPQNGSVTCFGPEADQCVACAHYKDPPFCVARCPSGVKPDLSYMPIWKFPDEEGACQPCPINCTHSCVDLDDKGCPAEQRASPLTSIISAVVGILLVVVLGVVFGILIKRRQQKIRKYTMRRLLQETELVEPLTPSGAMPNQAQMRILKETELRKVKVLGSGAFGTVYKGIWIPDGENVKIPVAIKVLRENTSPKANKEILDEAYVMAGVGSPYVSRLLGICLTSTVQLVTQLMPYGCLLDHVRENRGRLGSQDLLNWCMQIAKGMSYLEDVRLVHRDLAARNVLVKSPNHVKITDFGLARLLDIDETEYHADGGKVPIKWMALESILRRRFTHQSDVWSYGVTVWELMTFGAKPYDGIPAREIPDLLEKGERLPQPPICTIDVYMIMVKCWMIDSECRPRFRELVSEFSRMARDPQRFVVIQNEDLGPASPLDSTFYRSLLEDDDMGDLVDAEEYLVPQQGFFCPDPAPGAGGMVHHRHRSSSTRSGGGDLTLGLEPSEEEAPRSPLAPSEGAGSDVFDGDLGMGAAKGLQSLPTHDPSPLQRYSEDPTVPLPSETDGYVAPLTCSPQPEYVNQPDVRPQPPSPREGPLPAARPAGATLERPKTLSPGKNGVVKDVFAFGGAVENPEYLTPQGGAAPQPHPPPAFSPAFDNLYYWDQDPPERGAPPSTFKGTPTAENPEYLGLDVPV

[3] = SK-BR-3 cell growth inhibitors, pilot screen, 24 h, human (AID 572;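 active = viability at or below 10% of carrier control in both of two separate runs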;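 note: compound exposure lasted between 18 and 24 h rather than exactly 24 h; 100% = carrier-treated control wells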); conditions: SK-BR-3 viability, CellTiter-Glo luminescence, at 10 µM, stronger effect = lower value
[4] = HUVEC growth inhibition – cell-based, human, primary screen (AID 575;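 active = viability at or below 30% in both replicate assays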;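 note: 100% = median of untreated cell wells with 0.1% DMSO on each plate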); conditions: HUVEC proliferation, CellTiter-Glo luminescence, 72 h; at 10 µM; stronger effect = lower value
In short: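 System – primary HUVEC, no more than 12 passages · Medium – Low-serum (2% FBS) EBM, supplemented · Times – 72 h exposure, 37 °C, 5% CO2, 30 min RT equilibration · Measured by – luminescent ATP assay · Read-out – % viability relative to median vehicle-well signal on each plate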

[5] = growth inhibitors of H69AR lung tumor, primary screen, human, duplicate replicates (AID 580); conditions: H69AR lung tumor cells viability, ATP luminescence, 72 h; at 10 µM; stronger effect = lower value;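 note: 100% = mean luminescence of untreated wells and 0% = no signal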
[6] = reversal of MRP1-mediated doxorubicin resistance, pilot screen, H69AR cells, doxorubicin co-treatment (AID 601;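 active = viability loss from added drug above about 55%, and viability with drug at most 40%, in both replicates, limit read from the data, passing the limit was not always enough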); conditions: CellTiter-Glo, 72 h, at 10 µM; for differential viability (reversal): stronger effect = higher value
[7] = 384-well plate pilot, post-Golgi transport modulator project, inhibition of yeast transport mutant growth (AID 636; in the data active = inhibition above about 31%); conditions: absorbance 615 nm, about 18 h, stronger effect = higher value
[8] = growth suppression of yeast trafficking mutant, preliminary HTS, modulators of trafficking downstream of Golgi apparatus project, 1536-format plate, OD 615 nm (AID 637; in the data active = inhibition above about 30%); conditions: yeast transport mutant growth, absorbance 615 nm, 18 h; stronger effect = higher value
[9] = H69AR cells + 2 uM doxorubicin, measured here: viability with 2 uM doxorubicin, stronger effect = lower value
[10] = H69AR cells, compound alone cytotoxicity

| Structure (SMILES) | viability [1] [%] | Her2 level [2] | viability [3] | viability [4] | viability [5] | differential viability (reversal) ([6]; H69AR cells + 2 uM doxorubicin) | viability [6, 9] [%] | viability [6, 10] [%] | inhibition [7] | inhibition [8] |
| --- | --- | --- | --- | --- | --- | --- | --- | --- | --- | --- |
| CC(C)COC(=O)NCC12C=CC(O1)C1C(=O)N(c3ccc(Cl)cc3)C(=O)C12 (stereo not given) | 96 | 99.5% (inactive) | 96% (inactive) | 116% (inactive) | 89.9% (inactive) | -2.55% (inactive) | 92.5 | 89.9 | -6.16% (inactive) | -7.3% (inactive) |
| Cc1ccsc1C(C(=O)NC1CCCCC1)N(C(=O)Cc1cccs1)C1CC1 (stereo not given) | 97.5 | 125% (inactive) | 97.5% (inactive) | 89.2% (inactive) | 86.4% (inactive) | 9.3% (inactive) | 77.1 | 86.4 | -4.87% (inactive) | -4% (inactive) |
| CN1CCN(C(=O)CCC(=O)c2ccc(F)cc2)CC1 | 114 | 79.5% (inactive) | 114% (inactive) | 96.4% (inactive) | 94.8% (inactive) | 7.6% (inactive) | 87.2 | 94.8 | -8.53% (inactive) | -3.77% (inactive) |
| O=C(Nc1cccc2ccccc12)c1cnccn1 | 82 | 88.5% (inactive) | 82% (inactive) | 92.3% (inactive) | 95% (inactive) | 12.5% (inactive) | 82.5 | 95 | -7.53% (inactive) | -1.59% (inactive) |
| CN(C(=O)c1ccc2c(=O)n3c(nc2c1)CCCCC3)c1ccccc1 | 96.5 | 91% (inactive) | 96.5% (inactive) | 97.5% (inactive) | 102% (inactive) | 0.655% (inactive) | 101 | 102 | -7.26% (inactive) | 2.54% (inactive) |
| Cn1cnc(S(=O)(=O)NCc2cccs2)c1 | 102 | 102% (inactive) | 102% (inactive) | 96.5% (inactive) | 95.5% (inactive) | 7.67% (inactive) | 87.8 | 95.5 | 0.68% (inactive) | -1.9% (inactive) |
| c1ccc2c(Cn3ccnc3)c[nH]c2c1 | 109 | 114% (inactive) | 109% (inactive) | 85.3% (inactive) | 86% (inactive) | -5.34% (inactive) | 91.4 | 86 | -5.19% (inactive) | -2.62% (inactive) |
| COc1ccc(Cl)cc1N1CC(c2nc3ccccc3[nH]2)CC1=O (stereo not given) | 97.5 | 104% (inactive) | 97.5% (inactive) | 98% (inactive) | 104% (inactive) | 7.82% (inactive) | 96.3 | 104 | -3.21% (inactive) | 2.17% (inactive) |
| COc1ccc(N2CCN(c3ncnc4c3cnn4-c3ccc(C)cc3C)CC2)cc1 | 81 | 72.5% (inactive) | 81% (inactive) | 87.1% (inactive) | 66.2% (inactive) | 46.8% (inactive) | 19.4 | 66.2 | -1.58% (inactive) | -1.29% (inactive) |
| COC(=O)c1ccc(CNC(=O)CSc2nc3sc(C)c(C)c3c(=O)n2C)o1 | 93.5 | 102% (inactive) | 93.5% (inactive) | 97.5% (inactive) | 98.5% (inactive) | 15.5% (inactive) | 82.9 | 98.5 | 0.65% (inactive) | -4.33% (inactive) |
| O=C(CN1CCN(c2ncccn2)CC1)Nc1ccccc1-n1cccc1 | 102 | 79% (inactive) | 102% (inactive) | 81.4% (inactive) | 92.9% (inactive) | 2.44% (inactive) | 90.5 | 92.9 | -1.43% (inactive) | -6.83% (inactive) |
| CC(=O)NCCn1c(SCC(=O)NCC2CCCO2)nc2ccccc2c1=O (stereo not given) | 95 | 99% (inactive) | 95% (inactive) | 109% (inactive) | 98.5% (inactive) | 10.1% (inactive) | 88.4 | 98.5 | -0.26% (inactive) | -8.1% (inactive) |
| CC(C)(C)C(=O)Cn1c(=N)n(Cc2ccccc2)c2ccccc21 | 84.5 | 81.5% (inactive) | 84.5% (inactive) | 53.3% (inactive) | 76.2% (inactive) | -0.985% (inactive) | 77.1 | 76.2 | -3.2% (inactive) | -2.3% (inactive) |
| COc1ccc(-c2nnc(SCC(=O)NC(=O)NCc3ccco3)o2)cc1 | 102 | 85.5% (inactive) | 102% (inactive) | 85.9% (inactive) | 86.8% (inactive) | -1.33% (inactive) | 88.1 | 86.8 | -0.65% (inactive) | -2.46% (inactive) |
| O=C(CCS(=O)(=O)c1cccc2nsnc12)N1CCN(Cc2ccc3c(c2)OCO3)CC1 | 90.5 | 99% (inactive) | 90.5% (inactive) | 92.7% (inactive) | 94.4% (inactive) | -9.25% (inactive) | 104 | 94.4 | -6.71% (inactive) | -5.87% (inactive) |
| CCN(CC)Cc1csc(C(N)=O)c1 | 108 | 107% (inactive) | 108% (inactive) | 104% (inactive) | 98.1% (inactive) | 5.04% (inactive) | 93.1 | 98.1 | -1.22% (inactive) | 0.32% (inactive) |

| Structure (SMILES) | viability [1] [%] | Her2 level [2] | viability [3] | viability [4] | viability [5] | differential viability (reversal) ([6]; H69AR cells + 2 uM doxorubicin) | viability [6, 9] [%] | viability [6, 10] [%] | inhibition [7] | inhibition [8] |
| --- | --- | --- | --- | --- | --- | --- | --- | --- | --- | --- |
| CCS(=O)(=O)c1nc2ccccc2n1CC(=O)N1CCCCC1 | 88.5 | 82.5% (inactive) | 88.5% (inactive) | 96.7% (inactive) | 80.4% (inactive) | 3.6% (inactive) | 76.8 | 80.4 | -3.42% (inactive) | 0.79% (inactive) |
| O=C(NCc1cccnc1)c1cn(CCc2ccccc2)nn1 | 99.5 | 93% (inactive) | 99.5% (inactive) | 130% (inactive) | 109% (inactive) | 20.4% (inactive) | 89 | 109 | -5.27% (inactive) | 4.33% (inactive) |
| OC(COc1ccc2ccccc2c1)CN1CCOCC1 (stereo not given) | 98.5 | 87% (inactive) | 98.5% (inactive) | 82.6% (inactive) | 81.5% (inactive) | -2.29% (inactive) | 83.8 | 81.5 | 1.56% (inactive) | 0.66% (inactive) |
| CCOC(=O)c1cc(CC)sc1NC(=O)CCC(=O)O | 121 | 93% (inactive) | 121% (inactive) | 96% (inactive) | 93.8% (inactive) | 2.2% (inactive) | 91.6 | 93.8 | -6.13% (inactive) | 0.32% (inactive) |
| CCOC(=O)CNC(=O)C(Cc1ccccc1)NS(=O)(=O)c1ccc2c(c1)CCC(=O)N2 (stereo not given) | 101 | 114% (inactive) | 101% (inactive) | 92.8% (inactive) | 90.7% (inactive) | -0.925% (inactive) | 91.7 | 90.7 | 1.84% (inactive) | -5.64% (inactive) |
| CN(C)C=Nc1nonc1N | 110 | 106% (inactive) | 110% (inactive) | 95.3% (inactive) | 94.1% (inactive) | 2.63% (inactive) | 91.4 | 94.1 | -5.53% (inactive) | 1.97% (inactive) |
| N#Cc1ccc(CSc2nnc(-c3cnccn3)o2)cc1 | 106 | 110% (inactive) | 106% (inactive) | 93.8% (inactive) | 106% (inactive) | 23.4% (inactive) | 82.5 | 106 | -0.67% (inactive) | -0.97% (inactive) |
| COc1ccc(-n2nc(C(=O)Nc3ccc4c(c3)OCO4)c3c4ccccc4n(C)c3c2=O)cc1 | 99 | 88.5% (inactive) | 99% (inactive) | 98% (inactive) | 92.6% (inactive) | -10.9% (inactive) | 104 | 92.6 | -3.03% (inactive) | -1.45% (inactive) |
| CCOC(=O)c1ccc(Oc2cc(C)nc(SC)n2)cc1 | 88.5 | 99% (inactive) | 88.5% (inactive) | 36.8% (inactive) | 16.5% (active) | -52% (inactive) | 68.5 | 16.5 | -5.54% (inactive) | 2.3% (inactive) |
| CCOC(=O)c1cc(C)n(CCCN2CCOCC2)c1C | 90.5 | 85% (inactive) | 90.5% (inactive) | 92.4% (inactive) | 91.1% (inactive) | -4.19% (inactive) | 95.2 | 91.1 | -0.66% (inactive) | 1.11% (inactive) |
| O=C(c1cccc2ccccc12)N1CCC(N2CCN(c3ccccc3)CC2)CC1 | 84 | 90.5% (inactive) | 84% (inactive) | 81.7% (inactive) | 88% (inactive) | -4% (inactive) | 92 | 88 | -1.97% (inactive) | -4.43% (inactive) |
| Cc1cc(C)n2cc(CSc3nnnn3-c3ccc(Cl)cc3)nc2n1 | 89.5 | 89% (inactive) | 89.5% (inactive) | 94.1% (inactive) | 97.6% (inactive) | 7.13% (inactive) | 90.5 | 97.6 | -1.73% (inactive) | 0.65% (inactive) |
| C=CCOc1nc2c(c(=O)n(C)c(=O)n2C)n1Cc1c(Cl)cccc1Cl | 97.5 | 83% (inactive) | 97.5% (inactive) | 94.9% (inactive) | 80.4% (inactive) | 62% (active) | 18.3 | 80.4 | -3.92% (inactive) | 11.9% (inactive) |
| COC(=O)Nc1nnc(CCc2ccccc2)s1 | 115 | 97.5% (inactive) | 115% (inactive) | 97.2% (inactive) | 95.2% (inactive) | 14.9% (inactive) | 80.3 | 95.2 | -7.07% (inactive) | 9.52% (inactive) |
| Cc1ccc(S(=O)(=O)N2CCCC2C(=O)n2nc(C)cc2C)cc1 (stereo not given) | 114 | 90% (inactive) | 114% (inactive) | 90.1% (inactive) | 83.5% (inactive) | 2.58% (inactive) | 80.9 | 83.5 | -7.97% (inactive) | 3.67% (inactive) |
